In ChEMBL document CHEMBL4229388, “Repositioning of the antipsychotic trifluoperazine: Synthesis, biological evaluation and in silico study of trifluoperazine analogs as anti-glioblastoma agents” (Eur J Med Chem, 2018):
Each block holds one compound with its values, some of them ahead of it. Activity calls are given as the source filed them. The calls are words filed in the database; no cut-off is given here.

Columns and labels:
[1] = test system: U-87 MG; assay: Induction of intracellular Ca2+ level in human U87MG cells at 1 to 100 uM by Fura-2 AM dye-based assay relative to trifluoperazine; assay type: functional, U-87MG ATCC
In short: (§1)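 U87MG cells or neural stem cells (NSCs) were loaded with 5 μM Fura-2 AM plus 1 μM pluronic acid for 40 min at room temperature. Recording was in HEPES-buffered saline at pH 7.3 with 2 mM CaCl₂. Compounds were applied by bath at 1, 3, 10, 30 or 100 μM. Emission at 510 nm was imaged under 340/380 nm excitation, and the ratio was calculated. Peak amplitude was taken relative to the 0–50 s baseline. Dose–response curves gave EC₅₀ and efficacy.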

[2] = test system: U-87 MG; assay: Cytotoxicity against human U87MG cells assessed as reduction in cell viability at 1 to 20 uM after 24 hrs by MTT assay relative to control; assay type: functional, U-87MG ATCC
In short: (§2)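 Cells were grown in DMEM with 10% FBS and penicillin/streptomycin at 37 °C and 5% CO₂, and used up to passage 20. They were seeded at 1.5 × 10³ cells/well, allowed to attach for 24 h, then treated with vehicle or compound diluted in complete medium for 24 h. MTT reagent was added for 2 h. Viability is expressed relative to cell numbers at initial time. n = 16; one-way ANOVA.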

[3] = Potency index, ratio of trifluoperazine IC50 to test compound IC50 for human GBL28 cells; assay type: functional
[4] = test system: U-87 MG; assay: Induction of intracellular Ca2+ level in human U87MG cells at 100 uM by Fura-2 AM dye-based assay relative to trifluoperazine; assay type: functional, cell-based; conditions: U-87MG ATCC; in short: as §1
[5] = test system: U-87 MG; assay: Induction of intracellular Ca2+ level in human U87MG cells by Fura-2 AM dye-based assay; assay type: functional, cell-based, U-87MG ATCC; in short: as §1
[6] = Cytotoxicity against human GBL28 cells assessed as reduction in cell viability at 1 to 20 uM after 24 hrs by MTT assay relative to control; assay type: functional; in short: as §2
[7] = Cytotoxicity against human GBL28 cells assessed as reduction in cell viability after 24 hrs by MTT assay; assay type: functional, cell-based; in short: as §2
[8] = test system: U-87 MG; assay: Cytotoxicity against human U87MG cells assessed as reduction in cell viability after 24 hrs by MTT assay; assay type: functional, cell-based, U-87MG ATCC; in short: as §2
[9] = test system: NSC; assay: Cytotoxicity against human NSC cells assessed as reduction in cell viability after 24 hrs by MTT assay; assay type: cell-based; in short: as §2
[10] = test system: NSC; assay: Induction of intracellular Ca2+ level in human NSC cells at 100 uM by Fura-2 AM dye-based assay; assay type: cell-based; in short: as §1
[11] = test system: U-87 MG; assay: Potency index, ratio of trifluoperazine IC50 to test compound IC50 for human U87MG cells; assay type: functional, U-87MG ATCC
[12] = test system: NSC; assay: Cytotoxicity against human NSC cells assessed as reduction in cell viability at 1 to 20 uM after 24 hrs by MTT assay relative to control; assay type: cell-based; in short: as §2
[13] = test system: U-87 MG; assay: Antitumor activity against human U87MG cells xenografted in BALB/c mouse assessed as reduction in tumor size at 5 mg/kg/day, ip administered for 21 days with 24 hrs resting period followed by treatment discontinuation till day 39 by hematoxylin and eosin staining based confocal microscopic analysis relative to control; assay type: functional, U-87MG ATCC; design: scale not given: the % may be the effect or the level left
In short: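 Athymic BALB/c nu/nu mice given intracranial U87MG cells (2.5 × 10⁵ cells in 5 μL) into the left frontal lobe (2 mm lateral from bregma, 0.5 mm anterior, 3.5 mm deep). Treatment began on day 3: 5 mg/kg/day i.p., or 0.9% saline for controls (n = 10 each). Dosing ran 21 days, then stopped until day 39. Brains were fixed in 4% PFA, paraffin-embedded, cut at 5 μm and H&E-stained. Tumor volume = [major axis × (minor axis)²]/2.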

[14] = test system: Mus musculus; assay: Toxicity in BALB/c mouse xenografted with human U87MG cells assessed as induction of neurologic deficits at 5 mg/kg/day, ip administered for 21 days with 24 hrs resting period followed by treatment discontinuation till day 39; assay type: organism-based; conditions: in vivo
In short: (§3)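 Same U87MG orthotopic xenograft mice: 5 mg/kg/day i.p. from day 3 for 21 days, or saline (n = 10 each), with dosing stopped until day 39. Mice were checked daily for general appearance, behavioral changes and neurologic deficits, including parkinsonism and extrapyramidal signs.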

[15] = test system: U-87 MG; assay: Induction of intracellular Ca2+ level in human U87MG cells at 1 to 100 uM by Fura-2 AM dye-based assay relative to control; assay type: functional, U-87MG ATCC; in short: as §1
[16] = test system: Mus musculus; assay: Toxicity in BALB/c mouse xenografted with human U87MG cells assessed as effect on behavioral changes at 5 mg/kg/day, ip administered for 21 days with 24 hrs resting period followed by treatment discontinuation till day 39; assay type: organism-based; conditions: in vivo; in short: as §3
[17] = test system: U-87 MG; assay: Antitumor activity against human U87MG cells xenografted in BALB/c mouse assessed as increase in mouse survival at 5 mg/kg, ip administered for 21 days with 24 hrs resting period followed by treatment discontinuation and measured on day 39; assay type: functional, U-87MG ATCC
In short: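 Orthotopic model in athymic BALB/c nu/nu mice: U87MG cells (2.5 × 10⁵ in 5 μL) injected into the left frontal lobe (2 mm lateral to bregma, 0.5 mm anterior, 3.5 mm deep). From day 3, drug was given i.p. at 5 mg/kg/day or 0.9% saline to controls (n = 10 each) for 21 days. Mice were monitored daily and sacrificed when moribund; survival curves were compared by log-rank test.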

[18] = test system: Mus musculus; assay: Toxicity in BALB/c mouse xenografted with human U87MG cells assessed as effect on general appearance at 5 mg/kg/day, ip administered for 21 days with 24 hrs resting period followed by treatment discontinuation till day 39; assay type: organism-based; conditions: in vivo; in short: as §3
[19] = Selectivity ratio of efficacy for induction of intracellular Ca2+ level in human U87MG cells at 1 to 100 uM to efficacy for induction of intracellular Ca2+ level in human NSC cells at 1 to 100 uM; assay type: functional
[20] = test system: NSC; assay: Induction of intracellular Ca2+ level in human NSC cells at 1 to 100 uM by Fura-2 AM dye-based assay relative to control; assay type: cell-based; conditions: read-out: Efficacy; in short: as §1

SMILES: CC1CCN(CCCN2c3ccccc3Sc3ccc(C(F)(F)F)cc32)CC1
Activity [1]: 83%

EC50 [5]: 6.7 µM
SMILES: FC(F)(F)c1ccc2c(c1)N(CCCCN1CCC(N3CCCCC3)CC1)c1ccccc1S2
Activity [1]: 123% | Efficacy [2]: 82% | Ratio IC50 [3]: 4 - 5 | Activity [4]: Active | Efficacy [6]: 85% | IC50 [7]: 2.1 µM | IC50 [8]: 2.2 µM | IC50 [9]: 3.1 µM | Activity [10]: Non-Toxic | Ratio IC50 [11]: 4 - 5 | Efficacy [12]: 43%

SMILES: CSc1ccc2c(c1)N(CCCCN1CCC(C)CC1)c1ccccc1S2
Activity [1]: 72%

SMILES: CSc1ccc2c(c1)N(CCCN1CCC(C)CC1)c1ccccc1S2
Activity [1]: 76%

EC50 [5]: 19.9 µM
SMILES: FC(F)(F)c1ccc2c(c1)N(CCCCN1CCC(N3CCOCC3)CC1)c1ccccc1S2
Activity [1]: 120% | Efficacy [2]: 82% | Activity [4]: Active | Efficacy [6]: 85% | IC50 [7]: 6.5 µM | IC50 [8]: 7.1 µM | IC50 [9]: 5.6 µM | Activity [10]: Non-Toxic | Efficacy [12]: 21%

SMILES: CC1CCN(CCCCN2c3ccccc3Sc3ccc(F)cc32)CC1
Activity [1]: 110%

SMILES: FC(F)(F)c1ccc2c(c1)N(CCCCN1CCC(N3CCCC3)CC1)c1ccccc1S2
Activity [13]: 88% | Activity [1]: 134% | Efficacy [2]: 82% | Ratio IC50 [3]: 4 - 5 | Activity [4]: Active | EC50 [5]: 6.2 µM | Efficacy [6]: 85% | IC50 [7]: 2.2 µM | IC50 [8]: 2.3 µM | IC50 [9]: 3.2 µM | Activity [14]: Non-Toxic | Activity [10]: Non-Toxic | Efficacy [15]: 100% | Ratio IC50 [11]: 4 - 5 | Activity [16]: Non-Toxic | Efficacy [12]: 45% | Survival [17]: 6 days | Activity [18]: Non-Toxic | Ratio [19]: 2 | Emax [20]: 50%

SMILES: FC(F)(F)c1ccc2c(c1)N(CCCN1CCC(N3CCCC3)CC1)c1ccccc1S2
Activity [1]: 72%

EC50 [5]: 13.5 µM
SMILES: CN1CCN(CCCN2c3ccccc3Sc3ccc(C(F)(F)F)cc32)CC1 [TRIFLUOPERAZINE]
Efficacy [2]: 82% | Efficacy [6]: 85% | IC50 [7]: 10.2 µM | IC50 [8]: 9.9 µM | IC50 [9]: 10.1 µM | Activity [10]: Non-Toxic | Efficacy [15]: 79% | Efficacy [12]: 21%

SMILES: CC1CCN(CCCN2c3ccccc3Sc3ccc(Cl)cc32)CC1
Activity [1]: 88%

SMILES: Clc1ccc2c(c1)N(CCCCN1CCC(N3CCCC3)CC1)c1ccccc1S2
Activity [1]: 101%

SMILES: CN1CCCN(CCCCN2c3ccccc3Sc3ccc(C(F)(F)F)cc32)CC1
Activity [1]: 107%

SMILES: CC1CCN(CCCCN2c3ccccc3Sc3ccc(C(F)(F)F)cc32)CC1
Activity [1]: 93%

SMILES: FC(F)(F)c1ccc2c(c1)N(CCCN1CCNCC1)c1ccccc1S2
Activity [1]: 108%

SMILES: FC(F)(F)c1ccc2c(c1)N(CCCCN1CCN(c3ccccc3)CC1)c1ccccc1S2
Activity [1]: 94%
